This data set is described as follows: Toxicity liver stage against HepG2, at 10uM. The class given is cell-based. Details: test concentration 10 uM, cell line HepG2-A16-CD81EGFP. Particulars: human, HepG2-A16-CD81EGFP cells; read-out: INHIBITION
The method, boiled down: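 Uninfected HepG2-A16-CD81EGFP cells, 3 × 10^3 per well, 1536-well, plated on prespotted compound at 10 μM final, parasite-free screening media added to match infected plates; puromycin 10 μM positive, DMSO 0.5% negative; run in parallel with 48 h PbLuc assay at 37 °C, 5% CO2; viability by CellTiter-Glo luminescence, normalized to controls.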
Regarding `Cc1cc2nc(C(C)C)cc(N3CCN(S(N)(=O)=O)CC3)n2n1`, the cytotoxicity at 10 µM is -11.3%.
Under `O=C(c1ccnnc1)N1CCO[C@H]2[C@H](Oc3cccnc3)CC[C@@H]21` stands 8.39%; under `O=C(O)c1ccc(N2CCC(Cc3ccccc3)CC2)nn1`, -6.14%; under `CC(Cc1cccc(F)c1)C(=O)NS(=O)(=O)c1cnn(C)c1` (stereo not given), 2.11%.
As to `CC(C)Nc1ncnc2c1CCN(c1cc(C(F)(F)F)ncn1)CC2`, the cytotoxicity at 10 µM is 6.07%.
As to `Cc1nc(C)n(CC2CN(CCOc3ccc(C#N)cc3)CCO2)n1` (stereo not given), the cytotoxicity at 10 µM was -2.69%.
Consider `CC(C)N1CCC(C(=O)N2CCCN(c3ccccc3)CC2)CC1`, for which the cytotoxicity at 10 µM turned out to be 7.4%.
Under `CNC(C(=O)OC)c1cc(F)ccc1F` (stereo not given) stands -1.07%.
With `Cc1cc(CN(C)C(=O)C2CCCN(C(N)=O)C2)no1` (stereo not given) the figure was 11.6%; with `CN(C)CCNCCC(Cc1ccccc1)C1CCOC(C)(C)C1` (stereo not given), 1.51%; with `CCn1c(SCC(=O)O)nnc1C(C)NC(=O)c1ccc(Cl)cc1` (stereo not given), 3.52%.
Under `Cc1cc(F)cc(S(=O)(=O)Nc2ccn(CCCC#N)n2)c1` stands 18%; under `CC(C)c1nc2c(n1C)CCN(Cc1nc(-c3cccs3)no1)C2`, -10.1%; under `CC(=O)NC1CCN(C(=O)Nc2cccc(SC(F)F)c2)CC1`, -0.598%.
Take `Cc1nc(C)c(C(=O)Nc2cc(N3CCC(C)CC3)ncn2)s1`: the cytotoxicity at 10 µM was -8.11%.
With `Cc1noc(C)c1CNC(=O)N1CCC(CN2CCC(C)CC2)CC1` the figure was 6.62%.
As for `CCN(CCCN1CCOCC1)C(=O)c1cnn(CC)c1`, the cytotoxicity at 10 µM stood at 46.6%.
Under `OC1(CN2CCOC(CNc3cccnn3)C2)CCCCC1` (stereo not given) stands -4.67%; under `CCc1nnc2n1CCN(C(=O)c1ccc3[nH]nnc3c1)C2`, -0.337%; under `Cc1ncoc1C(=O)N1CC[C@@H](O)[C@@H](O)[C@H](N2CCC(F)(F)CC2)C1`, 2.3%.
Under `CN(Cc1ccncc1)C1COC2(CCN(Cc3cccs3)CC2)C1` (stereo not given) stands -0.931%; under `Cn1cc(C2(C)CN(C(=O)COc3ccccc3F)CCO2)cn1` (stereo not given), 0.814%; under `OCCCN1CCCC1c1ccc(Br)cc1` (stereo not given), 2.94%.
With `CCOC1COC2(CCN(S(=O)(=O)c3cccc(C)c3)CC2)C1` (stereo not given) the figure was -79.8%.
In the case of `O=C1CC(c2ccccc2)c2snc(C(=O)O)c2N1` (stereo not given), the cytotoxicity at 10 µM is -5.02%.
Under `COCc1nccc(C2CCCN(Cc3ccc(SC)cc3)C2)n1` (stereo not given) stands 23.4%; under `Cc1ncnc2c1CCN(Cc1nccs1)CC2`, 9.91%.
With `O=C1COc2ccc(C(=O)NS(=O)(=O)c3ccccc3F)cc2N1` the figure was -0.185%; with `CC1CCCCN1C(=O)CCc1nnc(-c2ccccc2)o1` (stereo not given), -4.65%; with `CCn1cc(NC(=O)NCCN2CCCCCC2=O)cn1`, 0.107%.
Under `CCn1nc(C)cc1S(=O)(=O)N1CCC2(CCCN(C(C)C)C2=O)C1` (stereo not given) stands -16.3%.
With `Cc1cc(-c2nccs2)nc(C2CCN(Cc3ccccn3)CC2)n1`, the cytotoxicity at 10 µM was found to be 7.73%.
With `CS(=O)(=O)NCc1ncn2c1CN(C(=O)CC1CCCC1)CCC2` the figure was 4.79%; with `N#Cc1cccc(C(=O)N2CCCC(O)(CO)CC2)c1` (stereo not given), 1.29%; with `CC(C)CN1CC[C@@H]2[C@H](CC1)N(S(C)(=O)=O)CCS2(=O)=O`, 2.05%.
With `COC(C(=O)NC1CC1)c1ccccc1` (stereo not given) the figure was -3.73%; with `CCCSCC(=O)N1C[C@@H]2CC[C@H]1CN(Cc1cccnc1)C2`, 1.64%; with `Cc1ccc(C2(O)CCN(C(=O)c3sccc3S(N)(=O)=O)CC2)nc1`, -3.3%.
With `CC1CCN(C(=O)C(C)N2CCc3[nH]nc(C(F)(F)F)c3C2)CC1` (stereo not given) the figure was 2.54%; with `Cc1ccc(CN2CCc3onc(C(=O)NC(C)C)c3C2)o1`, 11.5%.

Source of the values: ChEMBL document CHEMBL4513216, “Probing the Open Global Health Chemical Diversity Library for Multistage-Active Starting Points for Next-Generation Antimalarials” (ACS Infect Dis, 2020).
